Measurements as given in ChEMBL document CHEMBL5058577, “EUbOPEN Chemogenomics Library 2 (Multiplex)” (2022).

Test system: HEK-293T
Test: Multiplex assay against HEK293T
Type: toxicity, cell-based
Conditions: human
How it was run: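 With compound added, live cells were imaged on a CQ1 microscope at 37°C and 5% CO2; staining with Hoechst33342, BioTracker Green Microtubule Cytoskeleton Dye, MitoTracker Red and Annexin V Alexa Fluor 680 had been done at seeding. The CellPathfinder machine-learning gating scheme split cells into Hoechst high-intensity objects or normal cells, normal cells into healthy, pyknosed or fragmented nuclei, and pyknosed cells into mitotic or apoptotic. The tubulin, mitochondrial-mass and membrane-permeability phenotypes are per cents of healthy-nucleus cells.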

[1] = 12 h, 1 µM, compound concentration 1 uM, replicate 1
[2] = 12 h, 1 µM, compound concentration 1 uM, replicate 2
[3] = 12 h, 10 µM, compound concentration 10 uM, replicate 1
[4] = 12 h, 10 µM, compound concentration 10 uM, replicate 2
[5] = 24 h, 1 µM, compound concentration 1 uM, replicate 1
[6] = 24 h, 1 µM, compound concentration 1 uM, replicate 2
[7] = 24 h, 10 µM, compound concentration 10 uM, replicate 1
[8] = 24 h, 10 µM, compound concentration 10 uM, replicate 2
[9] = 48 h, 1 µM, compound concentration 1 uM, replicate 1
[10] = 48 h, 1 µM, compound concentration 1 uM, replicate 2
[11] = 48 h, 10 µM, compound concentration 10 uM, replicate 1
[12] = 48 h, 10 µM, compound concentration 10 uM, replicate 2

c1cc(OCCCN2CCCCC2)ccc1CN1CCCCC1 [JNJ-5207852]
Population Apoptotic (%) [1]: 36% | Population Fragmented Nuclei (%) [1]: 6% | Population Healthy Nuclei (%) [1]: 84% | Population Hoechst High Intensity Objects (%) [1]: 5% | Population Membrane Permeable-Phenotype (%) [1]: 0% | Population Mitochondria Different-Phenotype (%) [1]: 36% | Population Mitotic Cells (%) [1]: 63% | Population Normal (%) [1]: 94% | Population Pyknosed Nuclei (%) [1]: 8% | Population Tubulin-Different-Phenotype (%) [1]: 21% | Total Cell Count [1]: 577 | Population Apoptotic (%) [2]: 47% | Population Fragmented Nuclei (%) [2]: 10% | Population Healthy Nuclei (%) [2]: 75% | Population Mitochondria Different-Phenotype (%) [2]: 53% | Population Mitotic Cells (%) [2]: 52% | Population Pyknosed Nuclei (%) [2]: 13% | Population Tubulin-Different-Phenotype (%) [2]: 17% | Total Cell Count [2]: 310 | Population Apoptotic (%) [3]: 40% | Population Fragmented Nuclei (%) [3]: 7% | Population Healthy Nuclei (%) [3]: 75% | Population Hoechst High Intensity Objects (%) [3]: 7% | Population Membrane Permeable-Phenotype (%) [3]: 0% | Population Mitochondria Different-Phenotype (%) [3]: 63% | Population Mitotic Cells (%) [3]: 59% | Population Normal (%) [3]: 92% | Population Pyknosed Nuclei (%) [3]: 17% | Population Tubulin-Different-Phenotype (%) [3]: 52% | Total Cell Count [3]: 328 | Population Apoptotic (%) [4]: 66% | Population Healthy Nuclei (%) [4]: 67% | Population Hoechst High Intensity Objects (%) [4]: 11% | Population Membrane Permeable-Phenotype (%) [4]: 1% | Population Mitochondria Different-Phenotype (%) [4]: 69% | Population Mitotic Cells (%) [4]: 33% | Population Normal (%) [4]: 88% | Population Pyknosed Nuclei (%) [4]: 24% | Population Tubulin-Different-Phenotype (%) [4]: 41% | Total Cell Count [4]: 259 | Population Apoptotic (%) [5]: 25% | Population Fragmented Nuclei (%) [5]: 6% | Population Healthy Nuclei (%) [5]: 82% | Population Hoechst High Intensity Objects (%) [5]: 5% | Population Membrane Permeable-Phenotype (%) [5]: 1% | Population Mitochondria Different-Phenotype (%) [5]: 20% | Population Mitotic Cells (%) [5]: 74% | Population Normal (%) [5]: 94% | Population Pyknosed Nuclei (%) [5]: 11% | Population Tubulin-Different-Phenotype (%) [5]: 15% | Total Cell Count [5]: 710 | Population Apoptotic (%) [6]: 41% | Population Fragmented Nuclei (%) [6]: 11% | Population Healthy Nuclei (%) [6]: 79% | Population Hoechst High Intensity Objects (%) [6]: 3% | Population Membrane Permeable-Phenotype (%) [6]: 0% | Population Mitochondria Different-Phenotype (%) [6]: 30% | Population Mitotic Cells (%) [6]: 58% | Population Normal (%) [6]: 96% | Population Pyknosed Nuclei (%) [6]: 9% | Population Tubulin-Different-Phenotype (%) [6]: 12% | Total Cell Count [6]: 447 | Population Apoptotic (%) [7]: 47% | Population Fragmented Nuclei (%) [7]: 9% | Population Healthy Nuclei (%) [7]: 77% | Population Hoechst High Intensity Objects (%) [7]: 6% | Population Membrane Permeable-Phenotype (%) [7]: 1% | Population Mitochondria Different-Phenotype (%) [7]: 47% | Population Mitotic Cells (%) [7]: 52% | Population Normal (%) [7]: 93% | Population Pyknosed Nuclei (%) [7]: 13% | Population Tubulin-Different-Phenotype (%) [7]: 44% | Total Cell Count [7]: 414 | Population Apoptotic (%) [8]: 65% | Population Fragmented Nuclei (%) [8]: 8% | Population Healthy Nuclei (%) [8]: 79% | Population Hoechst High Intensity Objects (%) [8]: 5% | Population Membrane Permeable-Phenotype (%) [8]: 2% | Population Mitochondria Different-Phenotype (%) [8]: 50% | Population Mitotic Cells (%) [8]: 34% | Population Normal (%) [8]: 94% | Population Pyknosed Nuclei (%) [8]: 11% | Population Tubulin-Different-Phenotype (%) [8]: 35% | Total Cell Count [8]: 322 | Population Apoptotic (%) [9]: 17% | Population Fragmented Nuclei (%) [9]: 14% | Population Healthy Nuclei (%) [9]: 80% | Population Hoechst High Intensity Objects (%) [9]: 2% | Population Membrane Permeable-Phenotype (%) [9]: 1% | Population Mitochondria Different-Phenotype (%) [9]: 12% | Population Mitotic Cells (%) [9]: 82% | Population Normal (%) [9]: 97% | Population Pyknosed Nuclei (%) [9]: 5% | Population Tubulin-Different-Phenotype (%) [9]: 11% | Total Cell Count [9]: 1128 | Population Apoptotic (%) [10]: 23% | Population Fragmented Nuclei (%) [10]: 11% | Population Healthy Nuclei (%) [10]: 83% | Population Hoechst High Intensity Objects (%) [10]: 1% | Population Mitochondria Different-Phenotype (%) [10]: 17% | Population Mitotic Cells (%) [10]: 76% | Population Normal (%) [10]: 98% | Population Pyknosed Nuclei (%) [10]: 4% | Population Tubulin-Different-Phenotype (%) [10]: 9% | Total Cell Count [10]: 746 | Population Apoptotic (%) [11]: 34% | Population Fragmented Nuclei (%) [11]: 13% | Population Healthy Nuclei (%) [11]: 77% | Population Hoechst High Intensity Objects (%) [11]: 8% | Population Membrane Permeable-Phenotype (%) [11]: 1% | Population Mitochondria Different-Phenotype (%) [11]: 29% | Population Mitotic Cells (%) [11]: 65% | Population Normal (%) [11]: 91% | Population Pyknosed Nuclei (%) [11]: 8% | Population Tubulin-Different-Phenotype (%) [11]: 28% | Total Cell Count [11]: 619 | Population Apoptotic (%) [12]: 52% | Population Healthy Nuclei (%) [12]: 75% | Population Hoechst High Intensity Objects (%) [12]: 9% | Population Mitochondria Different-Phenotype (%) [12]: 38% | Population Mitotic Cells (%) [12]: 47% | Population Normal (%) [12]: 90% | Population Pyknosed Nuclei (%) [12]: 10% | Population Tubulin-Different-Phenotype (%) [12]: 30% | Total Cell Count [12]: 424
